# NLRP3 yeast inh = blocks the NALP3 inflammasome reconstituted in yeast; Yeast reconstituted NLRP3/ASC/caspase-1, beta-gal luminescence, 24 h; inhibition, % at 10 µM; hit rate 0.39% among 330,000;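 active means inhibition of 50% or more; inactive means inhibition below 50%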
# NALP1 inh = NALP1 inhibition | S. cerevisiae NALP1/ASC/caspase-1 growth, X-gal OD620, 72 h | inhibition, % at 10 µM | hit rate 0.61% among 280,000 | AID 2071; in the data active means inhibition mostly above about 24%, no sharp cut-off; inactive means mostly below about 32%
# Pemphigus Ab inh = human desmoglein-3 autoantibody binding inhibition; DSG3-coupled beads, scFv-anti-DSG3-GFP binding, flow cytometry; stronger effect = lower value; binding (percent of control), % at 10 µM; hit rate 0.48% among 310,000;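 active means binding more than 3 SD below its plate's average and above zero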;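 further: hits lower antibody fragment binding to DSG3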
# Target sequence (P32926 whole entry, looked up, the tested form may be a part): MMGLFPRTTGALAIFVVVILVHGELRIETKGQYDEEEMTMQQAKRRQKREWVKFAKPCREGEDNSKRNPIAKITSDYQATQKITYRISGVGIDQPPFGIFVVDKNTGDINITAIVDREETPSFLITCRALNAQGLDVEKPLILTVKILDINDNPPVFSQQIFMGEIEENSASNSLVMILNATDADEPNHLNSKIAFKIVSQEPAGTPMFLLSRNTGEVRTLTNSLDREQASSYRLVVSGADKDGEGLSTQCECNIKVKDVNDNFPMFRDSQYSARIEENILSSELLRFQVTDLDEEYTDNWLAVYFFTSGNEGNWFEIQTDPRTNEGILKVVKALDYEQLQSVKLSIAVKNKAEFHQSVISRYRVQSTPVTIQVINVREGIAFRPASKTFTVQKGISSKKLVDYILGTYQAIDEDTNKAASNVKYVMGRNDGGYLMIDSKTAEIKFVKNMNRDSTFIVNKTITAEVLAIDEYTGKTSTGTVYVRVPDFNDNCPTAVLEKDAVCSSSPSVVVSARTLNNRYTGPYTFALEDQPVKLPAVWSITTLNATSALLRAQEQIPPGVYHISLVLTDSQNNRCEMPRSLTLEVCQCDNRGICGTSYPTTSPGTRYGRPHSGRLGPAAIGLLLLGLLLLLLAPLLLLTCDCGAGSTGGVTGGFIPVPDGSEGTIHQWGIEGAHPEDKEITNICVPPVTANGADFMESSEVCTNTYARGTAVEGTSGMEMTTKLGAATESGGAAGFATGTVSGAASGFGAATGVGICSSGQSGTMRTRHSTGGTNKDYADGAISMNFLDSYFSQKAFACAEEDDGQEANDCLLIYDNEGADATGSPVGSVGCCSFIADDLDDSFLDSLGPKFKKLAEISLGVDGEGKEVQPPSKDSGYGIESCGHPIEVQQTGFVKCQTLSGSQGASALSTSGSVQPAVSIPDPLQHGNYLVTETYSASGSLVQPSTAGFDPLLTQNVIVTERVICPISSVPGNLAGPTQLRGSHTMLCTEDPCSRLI
# PolyA inh = yeast polyadenylation inhibition. S. cerevisiae SKY197-pL101 polyadenylation reporter, beta-gal luminescence; efflux-impaired pdr1/pdr3 knockout yeast; score 100 = 6 SD above DMSO. activity score, % at 12 µM. hit rate 0.02% among 300,000. AID 1875;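 active means lowest replicate activity score at least 50, where 100 means six control SD above control mean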;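 further: yeast exposed to compound for 9 h at 30 °C; higher score means more reporter readthrough which indicates perturbed polyadenylation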
# ALR H2O2 inh = inhibitors of human sulfhydryl oxidase ALR; purified ALR, DTT oxidation, H2O2 HRP-luminol luminescence; hit rate 3.8% among 290,000; inhibition, % (test concentration not listed); P55789;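 active means mean replicate inhibition above about 79%, with every replicate also reaching it, limit read from the data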
# Arrestin-AP2 inh = human beta-arrestin and AP2 interaction inhibition; AID 504490; hit rate 0.31% among 340,000; inhibition, % at 10 µM; FITC-arrestin peptide / GST-AP2 beads, flow cytometry; AP2 beta2 appendage carries R879A mutation;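 active means inhibition above a set limit, near 3 SD of compounds lacking own fluorescence, cut at about 54% in these data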
#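 Material – GST-tagged AP2 beta2-adaptin appendage (R879A) on 4 µm glutathione beads · Probe or stimulus – fluorescein-tagged arrestin peptide at 50 nM final · Timing – 12 min plus 1 h, RT · Detection – bead flow cytometry, FITC channel · Read-out basis – inhibition as reduced fluorescein signal on beads, percent · Medium – PBS plus Tween 20 (0.05%) and BSA (0.1%)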
# A number is an active result; . = inactive; / = no result given. Compounds with a hit are over-represented: about 4.6% of the library has one in this group of screens.
SMILES,NLRP3 yeast inh,NALP1 inh,Pemphigus Ab inh,PolyA inh,ALR H2O2 inh,Arrestin-AP2 inh
Cc1ccc2nc3c(c(Nc4ccccc4)c2c1)CCC3,.,41,/,.,97,.
CC(C)NC(=O)COc1nncc2ccccc12,.,.,.,.,100,.
Cc1cc(=O)oc(C)c1C(=O)NCCCN1CCN(c2ccc(F)cc2)CC1,.,.,.,.,.,.
COCCn1nnnc1C(CC(C)C)N1CCN(c2cccc(OC)c2)CC1 (configuration not stated),/,.,.,.,/,.
COCCN(C(=O)COC(=O)CCc1c[nH]c2ccccc12)c1c(N)n(Cc2ccccc2)c(=O)[nH]c1=O,.,/,.,.,.,.
COc1cc(NC(=O)CN2C(=O)C(c3ccccc3)=NC2(C)C)cc(OC)c1,.,.,.,.,96.5,.
CCN1C[C@@H]2[C@@H]3C(=O)N(C)C(=O)[C@@H]3[C@](CC)(C1=O)N2C(=O)c1ccc(C(C)(C)C)cc1,.,/,.,/,.,.
O=C(O)C1CCC(N2C(=O)c3c(Cl)c(Cl)c(Cl)c(Cl)c3C2=O)CC1 (configuration not stated),/,.,/,.,/,/
COc1cccc(NC(=O)CN(C)C(=O)Cc2c(C)nc3ccccc3c2C)c1,.,/,.,/,.,.
Cc1nc(C)c(-c2csc(Nc3ccc(O)c(C(=O)O)c3)n2)s1,.,.,.,.,88.6,.
COc1cccc(CNc2ccc(S(=O)(=O)Nc3nccs3)cc2)c1O,.,.,.,.,93.1,.
CCOC(=O)C(NC(=O)c1ccccc1)(Nc1nnc(C)s1)C(F)(F)F (configuration not stated),.,.,.,.,.,.
CCCCCn1c(NC2CCCCC2)nc2c1c(=O)[nH]c(=O)n2C,.,.,.,.,.,.
CC(=O)Nc1sc2c(c1C#N)CCC(C)C2 (configuration not stated),.,.,.,.,.,.
CCC(c1nnnn1CCOC)N(Cc1cc2cc(C)c(C)cc2[nH]c1=O)CC1CCCO1 (configuration not stated),.,.,.,.,99,.
COc1ccc(NC2CCCN(C(=O)CCN3CCCO3)C2)cc1 (configuration not stated),.,.,.,.,96,.
COc1ccc(C(=O)N2CCN(S(=O)(=O)c3ccc4c(c3)OCCO4)CC2)cc1OC,.,/,.,/,/,.
CC(C)(CO)N=Cc1c(O)[nH]c2ccccc12,.,.,/,.,100,.
S=c1[nH]ncn1/N=C/c1ccccn1,.,.,.,.,92,.
O=C1c2ccsc2SCCN1Cc1c(Cl)cccc1Cl,.,.,.,.,.,.
COc1ccc(N2CCN(Cc3nc4c(c(=O)n(C)c(=O)n4C)n3C(C)C(C)=O)CC2)cc1 (configuration not stated),.,.,.,.,89,.
Cc1ccc2c(=O)n3c(nc2c1)C(C)NC(=O)c1cccnc1-3 (configuration not stated),/,/,.,/,/,/
O[C@@H]1CN(Cc2cccs2)[C@@H](c2ccccc2)C[C@H]1n1cc(C2CC2)nn1,/,/,.,/,/,/
CCOC(=O)CSC1=C(C#N)C(=O)NC(c2ccc(OC)c(OC)c2)S1 (configuration not stated),.,.,.,.,99,.
COC(=O)c1ccccc1NC(=O)/C=C/C(=O)O,.,.,.,.,/,.
SMILES,NLRP3 yeast inh,NALP1 inh,Pemphigus Ab inh,PolyA inh,ALR H2O2 inh,Arrestin-AP2 inh
COc1ccc(/C=C2/C(=N)N3N=C(CC(=O)N4CCCC4)SC3=NC2=O)cc1OC,.,.,.,.,.,.
Cc1ccc(N2C(=O)c3sc4nnc(C)c(=O)n4c3C2=O)cc1,.,.,/,.,98,.
COc1cccc(CC(NC(C)=O)C(=O)NC2CCN(C(=O)c3ccc(Cl)cc3)CC2)c1OC (configuration not stated),.,.,.,.,/,.
CCCCN(C)CCCNC(=O)c1cccc(N2CCCC2=O)c1,.,.,.,.,.,.
O=C(Nc1ccc(O)cc1)N1CCOCC1,.,.,.,.,99.0,.
COC(=O)c1ccc(CSc2nc3ccc(C)cc3[nH]2)o1,.,.,.,.,95.3,.
Cc1ccc([N+](=O)[O-])cc1S(=O)(=O)Nc1ccc(O)c(Sc2ncn[nH]2)c1,.,.,.,.,94,.
